Screens: PubChem, several laboratories
Hits are enriched below; roughly 2.6% of the tested compounds scored in any of these assays.
ARFGAP1 inh: inhibitors of rat ARFGAP1; Q62848; Arfgap1-stimulated ARF1 GTP hydrolysis, GDP FP detection; inhibition, % at 16.5 µM; 360,000 compounds, 0.26% hits;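 active = inhibition above a per-plate limit, mean inhibition of low control wells plus 3 SD, cut at about 25% in these data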
Target sequence (Q62848 1-136 limits assumed): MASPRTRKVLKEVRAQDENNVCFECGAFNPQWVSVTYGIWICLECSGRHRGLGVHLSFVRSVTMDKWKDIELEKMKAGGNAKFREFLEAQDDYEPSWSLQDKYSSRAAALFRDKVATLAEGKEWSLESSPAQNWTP
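Material: truncated rat Arfgap1 GAP domain; Incubation: compound-enzyme preincubation 20 min, reaction 120 min, detection 60 min, 25 °C; Read-out: percent inhibition of Arfgap1-stimulated GTP hydrolysis; Technique: FP, GDP Alexa 633 tracer displaced from anti-GDP antibody, 620/688 nm; Controls: No-Arfgap1 wells (100%) versus DMSO full-reaction wells (0%); Replication: single well per compound.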
ASAP1 GAP inh: ASAP1 ArfGAP inhibition; ASAP1-stimulated ARF1 GTP hydrolysis, GDP FP detection; Q9ULH1; 360,000 compounds, 0.19% hits; inhibition, % at 16.5 µM; in the data active = inhibition above about 25%
Target sequence (Q9ULH1 325-724 limits assumed): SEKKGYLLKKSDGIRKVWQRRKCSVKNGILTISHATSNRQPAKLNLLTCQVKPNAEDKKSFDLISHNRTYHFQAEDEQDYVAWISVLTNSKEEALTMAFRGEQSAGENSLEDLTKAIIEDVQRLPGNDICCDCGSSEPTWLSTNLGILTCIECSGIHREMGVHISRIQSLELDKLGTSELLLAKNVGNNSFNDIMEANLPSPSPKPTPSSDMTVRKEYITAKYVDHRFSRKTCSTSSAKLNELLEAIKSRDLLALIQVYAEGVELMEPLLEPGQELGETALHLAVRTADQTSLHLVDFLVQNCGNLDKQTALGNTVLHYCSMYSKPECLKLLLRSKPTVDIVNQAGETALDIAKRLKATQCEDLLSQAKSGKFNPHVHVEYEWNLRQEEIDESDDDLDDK
SMARCA2 act: activators of SMARCA2 function; AID 652017; 370,000 compounds, 1% hits; MG213 cells, MMTV-luciferase reporter, dexamethasone, overnight; activation, % at 9.1 µM; in the data active = activation above about 7.8%
esBAF inh: SWI/SNF esBAF complex inhibition; reporter increase, % at 12.5 µM; 350,000 compounds, 2% hits; mouse ES cells, Bmi1-luciferase knock-in reporter, 24 h; 100% = twice the neutral-well signal; AID 602393; in the data active = activation above about 40%; inconclusive = no clear call, values can overlap the other calls;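 also: a rise in the Bmi1 reporter signal indicates esBAF inhibition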
Ring1 derepress: confirmation of esBAF inhibitors: Ring1 de-repression in mouse ESCs; shares compounds with esBAF inh; mouse ESC E14, Ring1 mRNA RT-qPCR fold change; fold change at 33 µM; 550 tested, under 10 active; AID 743176;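 active = Ring1 gene expression raised more than 2-fold over untreated cells in both replicates at either tested dose; inconclusive = only one replicate above 2-fold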;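 also: Ring1 transcript normalised to actin housekeeping signal by TaqMan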
Fgf4 repress: confirmation of esBAF inhibitors: Fgf4 repression in mouse ESCs; shares compounds with esBAF inh; mouse ESC E14, Fgf4 mRNA qPCR fold change; active compounds read low; Fgf4 expression fold change at 33 µM; 550 compounds, 4% hits;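 active = Fgf4 expression under 0.8 fold of control in both repeat measurements at one or both tested doses; inconclusive = under 0.8 fold in just a single repeat measurement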;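 also: Fgf4 transcript normalised to actin in duplex TaqMan qPCR; cells exposed to compound for 24 h before lysis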
Bmi1 derepress: de-represses Bmi1 in mouse ESCs, confirming esBAF inhibition; shares compounds with esBAF inh; mouse ESE14 ES cells, Bmi1 mRNA qPCR fold; active compounds read high; fold change at 33 µM; 550 tested, under 10 active; AID 743180;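 active = Bmi1 expression fold change above 6 at either tested concentration, seen in replicate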;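 also: higher fold means more Bmi1 de-repression and stronger esBAF inhibition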
A549 cytotox: A549 cell cytotoxicity; shares compounds with esBAF inh; plate reader; cell viability change % (negative = cytotoxic), % at 25 µM, hits read low; 550 tested, under 10 active; call rule not given here
HepG2 tox SP: HepG2 cell cytotoxicity at single point; shares compounds with esBAF inh; plate reader; active compounds read low; activity change, negative = inhibition, % at 25 µM; 550 compounds, 4% hits; AID 743189; in the data active = activity change below about -50%
HEK293 cytotox SP: kills or reduces viability of HEK293 cells. shares compounds with esBAF inh. HEK293 cytotoxicity, plate reader. activity change, negative = inhibition, % at 25 µM, hits read low. 550 compounds, 3% hits. AID 743190; in the data active = activity change below about -38%, passing the limit was not always enough
Of the large screens only hits and unclear results are named; the others gave an inactive call (follow-up assays come after a bar, where shown).

CN(C)c1ccc(CN(C(=O)c2cc3ccccc3oc2=O)C2CCS(=O)(=O)C2)cc1 (stereo not drawn)	esBAF inh 69.9 | Ring1 derepress inactive | Fgf4 repress inactive | Bmi1 derepress inactive | A549 cytotox inactive | HepG2 tox SP inactive | HEK293 cytotox SP inactive
Oc1cccc(/C=N/N2CCCCC2)c1O	esBAF inh 61 | Ring1 derepress inactive | Fgf4 repress inactive | Bmi1 derepress inactive | A549 cytotox inactive | HepG2 tox SP inactive | HEK293 cytotox SP inactive
Cc1nc(Nc2ccccc2)sc1C(=O)c1ccc(F)cc1	esBAF inh 66 | Ring1 derepress inactive | Fgf4 repress inactive | Bmi1 derepress inactive | A549 cytotox inactive | HepG2 tox SP inactive | HEK293 cytotox SP inactive
CC(=O)Oc1ccc(-c2cc3ccccc3oc2=O)cc1	esBAF inh 69 | Ring1 derepress inactive | Fgf4 repress inconclusive | Bmi1 derepress inactive | A549 cytotox inactive | HepG2 tox SP inactive | HEK293 cytotox SP inactive
COc1cccc(OCc2cc(C(=O)N3CCN(C(C)=O)CC3)no2)c1	esBAF inh 71 | Ring1 derepress inactive | Fgf4 repress inactive | Bmi1 derepress inactive | A549 cytotox inactive | HepG2 tox SP inactive | HEK293 cytotox SP inactive
Cc1ccc(C(=O)NNC(=O)c2ccc(C)cc2)cc1	none (no result: esBAF inh)
Cc1ccc(C(=O)Cc2ccccc2)c(O)c1	esBAF inh 62 | Ring1 derepress inactive | Fgf4 repress inactive | Bmi1 derepress inactive | A549 cytotox inactive | HepG2 tox SP inactive | HEK293 cytotox SP inactive
CCS(=O)(=O)n1nc(-c2ccc(Cl)cc2)nc1SC	esBAF inh 57 | Ring1 derepress inactive | Fgf4 repress inactive | Bmi1 derepress inactive | A549 cytotox inactive | HepG2 tox SP inactive | HEK293 cytotox SP inactive
Cc1ccsc1CN(C)C(=O)C1CCC(=O)N(CCc2cccc(F)c2)C1 (stereo not drawn)	esBAF inh 65 | Ring1 derepress inactive | Fgf4 repress inactive | Bmi1 derepress inactive | A549 cytotox inactive | HepG2 tox SP inactive | HEK293 cytotox SP inactive
Clc1ccc(OCCn2cnc3ccccc32)cc1	none
O=C(C[C@@H]1C[C@H]2c3cc(NC(=O)C4CCC4)ccc3O[C@H]2[C@H](CO)O1)NCc1cccc(F)c1	none (no result: ARFGAP1 inh, ASAP1 GAP inh, SMARCA2 act)
C[C@@H]1CN([C@@H](C)CO)C(=O)Cc2cc(NC(=O)Nc3ccc(F)cc3)ccc2O[C@@H]1CN(C)Cc1ccc(C(=O)O)cc1	none (no result: ARFGAP1 inh, ASAP1 GAP inh, SMARCA2 act)
CCOc1ccc(N2C(=O)CC(Sc3nc(C)cc(C)n3)C2=O)cc1 (stereo not drawn)	none
COc1ccc(-c2nnn(Cc3ccccc3)n2)cc1	esBAF inh 79.4 | Ring1 derepress inactive | Fgf4 repress inactive | Bmi1 derepress inactive | A549 cytotox inactive | HepG2 tox SP inactive | HEK293 cytotox SP inactive
O=C(CC(=O)c1ccccc1)Nc1ccccc1	esBAF inh 76 | Ring1 derepress inactive | Fgf4 repress inactive | Bmi1 derepress inactive | A549 cytotox inactive | HepG2 tox SP inactive | HEK293 cytotox SP inactive
COc1cc(/C=C/c2nc3ccccc3c(=O)[nH]2)ccc1OC(F)F	esBAF inh 56 | Ring1 derepress inactive | Fgf4 repress inactive | Bmi1 derepress inactive | A549 cytotox inactive | HepG2 tox SP inactive | HEK293 cytotox SP inactive
COc1cccc(CN(C)C(=O)c2ccc(COc3ccc(Cl)cc3)cc2)c1OC	esBAF inh 59 | Ring1 derepress inactive | Fgf4 repress inactive | Bmi1 derepress inactive | A549 cytotox inactive | HepG2 tox SP inactive | HEK293 cytotox SP inactive
CC(C)CN1C(=O)c2ccc(NC(=O)c3cccs3)cc2C1=O	esBAF inh 63.4 | Ring1 derepress inactive | Fgf4 repress inactive | Bmi1 derepress inactive | A549 cytotox inactive | HepG2 tox SP inactive | HEK293 cytotox SP inactive
COc1ccccc1C(=O)NCC(=O)Nc1ccc2c(c1)CCC2	esBAF inh 73 | Ring1 derepress inactive | Fgf4 repress inactive | Bmi1 derepress inactive | A549 cytotox inactive | HepG2 tox SP inactive | HEK293 cytotox SP inactive
CCCCc1nc2cc(C(=O)N3CCCC3)ccc2o1	none
C=CCn1cccc(C(=O)Nc2ccc(N(C)C)cc2)c1=O	esBAF inh inconclusive
Nc1nc2ccc(Oc3ccccc3)cc2s1	none (no result: esBAF inh)
Cc1cccc(C(=O)Nc2cccc(C(=O)NC3CCCC3)c2)c1	none
CN(C)c1ccc(-c2csc(C(O)c3ccccc3)n2)cc1 (stereo not drawn)	esBAF inh 61.2 | Ring1 derepress inactive | Fgf4 repress inconclusive | Bmi1 derepress inactive | A549 cytotox inactive | HepG2 tox SP inactive | HEK293 cytotox SP inactive
O=C(COC(=O)CCN1C(=O)c2ccccc2C1=O)Nc1ccc(S(=O)(=O)N2CCCC2)cc1	none
COc1ccc(C(=O)N2C[C@@H]3[C@H](c4ccccc42)[C@H](CO)N3Cc2ccc(Cl)cc2)cc1	none (no result: ARFGAP1 inh, ASAP1 GAP inh, SMARCA2 act)
COc1cccc(-c2nnc3sc(-c4ccco4)nn23)c1	none
Cc1ccc(S(=O)(=O)N2CC[C@@H]3[C@@H](CO)Nc4ccc(Br)cc4[C@@H]32)cc1	none (no result: ARFGAP1 inh, ASAP1 GAP inh, SMARCA2 act)
Nc1cccc(C(=O)OCC(=O)c2ccccc2)c1	none (no result: esBAF inh)
COc1ccc(NC(=O)c2ccc(NC(=O)c3cccs3)cc2)cc1	none (no result: esBAF inh)
NS(=O)(=O)c1cccc(NC(=O)CSc2ncnc3ccccc23)c1	none
CC(c1ccccc1)c1nnc(NC(=O)Nc2ccccc2F)s1 (stereo not drawn)	esBAF inh 80 | Ring1 derepress inactive | Fgf4 repress inactive | Bmi1 derepress inactive | A549 cytotox inactive | HepG2 tox SP inactive | HEK293 cytotox SP inactive
COc1ccc2nc(C(c3ccc(C)cc3)n3c(-c4ccccc4Br)nc4ccccc43)[nH]c2c1 (stereo not drawn)	esBAF inh inconclusive | Ring1 derepress inactive | Fgf4 repress inactive | Bmi1 derepress inactive | A549 cytotox inactive | HepG2 tox SP inactive | HEK293 cytotox SP inactive
Cc1cc(C(=O)Cn2cnc3ccccc3c2=O)c(C)n1C1CC1	esBAF inh 64.7 | Ring1 derepress inactive | Fgf4 repress inactive | Bmi1 derepress inactive | A549 cytotox inactive | HepG2 tox SP inactive | HEK293 cytotox SP inactive
CC(C)CN1C(=O)c2ccc(C(=O)Nc3nccs3)cc2C1=O	esBAF inh 62.8 | Ring1 derepress inactive | Fgf4 repress inactive | Bmi1 derepress inactive | A549 cytotox inactive | HepG2 tox SP inactive | HEK293 cytotox SP inactive
CCCS(=O)(=O)N1CCC(C(=O)NC2CCC(C)CC2)CC1 (stereo not drawn)	esBAF inh 56 | Ring1 derepress inactive | Fgf4 repress inactive | Bmi1 derepress inactive | A549 cytotox inactive | HepG2 tox SP inactive | HEK293 cytotox SP inactive
